Ba/F3 V617F tox: reduced viability of JAK2V617F-dependent Ba/F3 cells, primary screen, JAK2V617F inhibitor project, cell-based, Ba/F3 EpoR-JAK2V617F, luminescence. ATP luminescence. inhibition, % at 5.6 µM. actives 1.1% (n = 220,000). AID 1446, 2008;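 active means inhibition above the campaign mean plus 3 SD over all tested compounds, cut at about 24% in these data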;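 further: cytokine-independent growth of Ba/F3 cells driven by EpoR plus mutant JAK2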
MT stabilizer: microtubule stabilizers in HeLa cells, primary screen, imaging, high-content imaging; HeLa tubulin immunostaining HCS, 24 h; share of cells brighter than vehicle mean+2SD; % tubulin-high responders, % at 10 µM; actives 0.83% (n = 200,000);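 active means plate Z-score above 3 for both tubulin-high and condensed-nucleus cell shares, with cell loss under 80%, at 10 µM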;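 further: anti alpha tubulin signal scored within the nucleus-defined area of each cell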
BaF3 tox: parental Ba/F3 cell viability inhibition, counter-screen for JAK2V617F inhibitor project, murine pro-B, CellTiter-Glo luminescence | CellTiter-Glo ATP luminescence | inhibition, % at 5.6 µM | actives 1.1% (n = 220,000);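 active means inhibition above a per-campaign cutoff, the mean inhibition of all tested compounds plus 3 SD, cut at about 27% in these data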
IEC-6 tox: cytotoxicity in IEC-6 intestinal epithelial cells, primary screen, cytotoxicity control for KLF5 inhibitor project, cell-based, luminescence; actives 0.78% (n = 290,000); inhibition, % at 5 µM; IEC-6 cytotoxicity, luminescence viability; in the data active means inhibition above about 22%
b-catenin transl: modulators of beta-catenin nuclear translocation, primary screen, imaging, HeLa cells, immunofluorescence, high-content; actives 0.3% (n = 190,000); AID 1665, 2009; nuclear translocation activity, % at 5 µM;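 active means nuclear translocation activity above 50% at 5 µM, with a well cell count of 50 or more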;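 further: per-cell ratio of nuclear to cytoplasmic median beta-catenin stain intensity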
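Test system: HeLa cells, endogenous beta-catenin; Compound: single 5 µM dose plus 0.02–20 µM confirmation series; Times: compound exposure 24 h at 37°C; Signal: fluorescence imaging of beta-catenin antibody stain plus DAPI; Read-out: % activation, nuclear-to-cytoplasmic median beta-catenin signal ratio per cell.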
KLF5 inh: KLF5 expression inhibitors, primary screen, DLD-1 cells, luminescence; DLD-1 KLF5 promoter-luciferase reporter; inhibition, % at 5 µM; actives 0.23% (n = 290,000);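 active means inhibition above a per-plate limit of that plate's mean compound inhibition plus 3 SD, cut at about 60% in these data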;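 further: higher means less KLF5 promoter-driven luciferase light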
Of the large screens only hits and unclear results are named; the others gave an inactive call. Rows were chosen to be rich in hits. Some 2.1% of all compounds tested hit in one or more screens of this group.

Cc1cc(C)c2nc3sc(C(=O)N4CCOCC4)c(N)c3cc2c1	b-catenin transl 72 (no result: MT stabilizer)
CC(C)c1ccc2c(c1)CCC1C(C)(CN)CCCC21C (centres undefined)	Ba/F3 V617F tox 96, BaF3 tox 79 (no result: MT stabilizer)
CCOc1ccccc1/C=N/NC(=O)c1c(C)nc2ccc(Br)cn12	none (no result: Ba/F3 V617F tox, MT stabilizer, BaF3 tox, b-catenin transl)
O=C(NCc1cccnc1)/C(=C/c1ccc(-c2cccc(Cl)c2)o1)S(=O)(=O)c1ccccc1	MT stabilizer 26, b-catenin transl 55
CCOc1ccc(NC(=O)/C=C/c2ccccc2)c([N+](=O)[O-])c1	MT stabilizer 24
O=C(NC1CCCCC1)N1CCC(c2nc(-c3ccc(S(=O)(=O)N4CCCC4)cc3)no2)CC1	MT stabilizer 35
Clc1cccc(-c2nnc(SC/C=C/c3ccccc3)n2Cc2ccco2)c1	MT stabilizer 37.3
CCC(C(=O)NC1CCCCC1)N(Cc1cccs1)C(=O)c1snc(C(N)=O)c1N (centres undefined)	none
Cc1cccc(C(=O)Nc2ccc(N3CCN(S(C)(=O)=O)CC3)cc2)c1	none
O=S(=O)(NCc1ccc(C(F)(F)F)cc1)c1ccc(-n2cnnn2)cc1	none (no result: Ba/F3 V617F tox, MT stabilizer, BaF3 tox, b-catenin transl)
CCOC(=O)C1=CN(Cc2ccc(OC)cc2)C=C(C(=O)OCC)C1c1cccs1	none
O=C(CN1CCN(S(=O)(=O)c2ccccc2)CC1)Nc1ccccc1C(=O)c1ccccc1	none
O=C(COc1ccc(Cl)cc1)Nc1ccc(N2CCN(C(=O)c3ccco3)CC2)cc1	none
O=C(NCc1cccnc1)/C(=C\c1ccc(-c2cccc(Cl)c2)o1)S(=O)(=O)c1ccccc1	MT stabilizer 52
O=C(N/N=C/c1cccs1)c1cc(-c2cccc3ccccc23)n[nH]1	b-catenin transl 120
COc1ccc2[nH]c(=O)c(CN(Cc3cccs3)Cc3nnnn3C(C)(C)C)cc2c1	none
CC(C)(CNC(=O)C1CCCN1C(=O)c1cccs1)N1CCOCC1 (centres undefined)	none
COc1ccc([N+](=O)[O-])cc1COc1cc(C)cc2oc(=O)cc(-c3ccccc3)c12	MT stabilizer 18
O=[N+]([O-])c1cccc(C2=NCCC(c3ccccc3)O2)c1 (centres undefined)	none (no result: b-catenin transl)
COc1ccc(-c2[nH]ncc2/C=C(/C#N)C(=O)NC2CCCCCC2)cc1	MT stabilizer 49
Cn1c(=O)c2c(nc(NCc3cccnc3)n2Cc2ccc(Cl)cc2)n(C)c1=O	Ba/F3 V617F tox 50, BaF3 tox 52, IEC-6 tox 23
CN1/C(=C\C=N\NC(=O)c2ccccc2Br)C(C)(C)c2ccccc21	Ba/F3 V617F tox 54, BaF3 tox 62
COc1ccc(S(=O)(=O)Nc2cc(SCC(=O)O)c(O)c3ccccc23)cc1	none (no result: Ba/F3 V617F tox, MT stabilizer, BaF3 tox, b-catenin transl)
COc1ccc2c(c1)c(=O)c(C(=O)c1ccccc1)cn2Cc1ccccc1	MT stabilizer 17
COc1ccccc1N1C(N)=NC(N)=NC12CCCCC2	none (no result: Ba/F3 V617F tox, MT stabilizer, BaF3 tox, b-catenin transl)
CC#CC[N+](C)(C)CCCCCCCCCCCC	Ba/F3 V617F tox 101, BaF3 tox 81, IEC-6 tox 24
COc1ccccc1NC(=O)c1csc(-n2nc(C)cc2C(F)(F)F)n1	none (no result: b-catenin transl)
CC(C)[C@@H]1CC[C@@H](C)C[C@H]1OC(=O)C[n+]1cc(-c2ccc(Cl)cc2)n2c1CCCCC2	Ba/F3 V617F tox 98, BaF3 tox 85 (no result: MT stabilizer)
O=C(NCCCCCCNC(=O)N1CCCCCC1)N1CCCCCC1	Ba/F3 V617F tox 50, BaF3 tox 55
O=[N+]([O-])c1ccc(-c2ccc(/C=N/Nc3nc(N4CCCCC4)nc(N4CCCCC4)n3)o2)cc1	none
O=C(Sc1cccc2cccnc12)c1ccc(F)cc1	Ba/F3 V617F tox 43, BaF3 tox 41, IEC-6 tox 87
CCSc1nnc(NC(=O)C(CC)Oc2ccccc2)s1 (centres undefined)	none (no result: b-catenin transl)
CC(C)(C)c1ccccc1NC(=S)NC1CCCC1	none (no result: Ba/F3 V617F tox, MT stabilizer, BaF3 tox, b-catenin transl)
COc1ccc(N(C(=O)c2ccco2)S(=O)(=O)c2cccs2)cc1	none
CC1CCc2[nH]c3ccc(C(=O)NCCCOC(C)C)cc3c2C1 (centres undefined)	none
CCC1(C)N=C(N)Nc2nc3cc(C)c(C)cc3n21 (centres undefined)	Ba/F3 V617F tox 73, BaF3 tox 85 (no result: MT stabilizer)
